Where two headings read alike, the source gives them in different places.
Experiments:
[1] = system: stage 4 melanoma; conditions: cited from earlier work
[2] = system: A375 cells; assay: Binding of [^131I]MIP-1145 to amelanotic A375 cells; format: cell-based, human
How it was run: (§1)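 Cells per well: 50,000 for SK-MEL-3, 25,000 for A375, attached overnight. Time course: up to 6 h at 37 °C with 11.5 nM tracer (~9 × 10⁵ CPM/well) in D-MEM/0.5% BSA. Acid wash (50 mM glycine, 150 mM NaCl, pH 3.0, 4 °C, 5 min) strips the surface fraction for gamma counting; cells are scintillation-counted. Competition: 2 h, 3.6 nM tracer plus 1.6–1,600 nM unlabeled compound.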

[3] = system: SK-MEL-3 cells; assay: Binding of [^131I]MIP-1145 to melanotic SK-MEL-3 cells; format: cell-based, human
How it was run: as §1

[4] = 2 hours, 3.6 nM tracer, up to 1.6 uM cold compound

interferon alpha-2b
Objective response rate ([1]; stage 4 disease, high-dose): 14%

CN(C)/N=N/c1[nH]cnc1C(N)=O [Dacarbazine]
Objective response rate ([1]; stage 4 melanoma patients): 16%

CCN(CC)CCNC(=O)c1cc(I)c(NC(=O)c2ccc(F)cc2)cc1OC [MIP-1145, N-(2-diethylamino-ethyl)-4-(4-fluoro-benzamido)-5-iodo-2-methoxy-benzamide]
Competition by non-radiolabeled MIP-1145 for [^131I]MIP-1145 binding [2, 4]: very little competition | Cell associated fraction of the total added ([2]; after 6 hours, 11.5 nM): about 13% | Competition by non-radiolabeled MIP-1145 for [^131I]MIP-1145 binding [3, 4]: very little competition | Cell associated fraction of the total added ([3]; after 6 hours, 11.5 nM): approximately 43%

— PMC2871064 (Cancer research, 2010)
